Runt-CBFb FRET: inhibitors of RUNX1 Runt–CBFb binding, primary screen, biochemical, FRET, Cerulean-Runt, Venus-CBFb, uHTS; Runt-related transcription factor 1 (Homo sapiens) + Core-binding factor subunit beta …; Cerulean-Runt/Venus-CBFb FRET ratio 530/480, 1 h; inhibition, % at 20 µM; 220,000 compounds, 0.46% hits;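 active = inhibition over about 50% at 20 µM in the single-dose screen, limit read from the data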
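Buffer or medium: Tris pH 7.5 buffer with BSA. Assay system: Cerulean-labeled Runt domain protein. Amount: each fluorescent fusion protein 100 nM. Read-out basis: loss of energy transfer signal. Incubation: 1 h compound exposure, room temperature. Probe or stimulus: Venus-CBFb binding partner, 100 nM. Detection: FRET, excitation 422 nm, emission at 530 and 480 nm.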
Runt-SMMHC FRET: inhibitors of RUNX1 Runt–CBFb-SMMHC binding, primary screen, biochemical, FRET, Cerulean-Runt, Venus-CBFb-SMMHC, uHTS. Cerulean-Runt/Venus-CBFb-SMMHC FRET ratio 530/480, 1 h. Runt-related transcription factor 1 (Homo sapiens) + Core-binding factor subunit beta …. inhibition, % at 20 µM. AID 1434, 2008. 220,000 compounds, 0.74% hits;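 active = mean inhibition across duplicate retests at 20 µM reaching about 50%, limit read from the data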;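 note: inhibitors lower the FRET ratio by blocking Runt binding to CBFb-SMMHC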
RanGTP-Imp inh: inhibitors of RanGTP-importin-beta interaction, primary screen, biochemical, FRET, CFP-Ran, YFP-importin-beta, homogeneous. cell-free CFP-Ran/YFP-importin-beta FRET ratio. AID 2216, 2009. 300,000 compounds, 1.1% hits. Ran GTPase (GTP-bound) - importin-beta complex. inhibition, % (no concentration beside the values);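 active = more than half of the replicate wells show a fall in the fluorescence ratio signal beyond about 16%, limit read from the data, passing the limit was not always enough; inconclusive = exactly half of the replicate wells pass the set limit; inactive = fewer than half of replicates pass the limit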
Hck Nef HTS: inhibitors of Nef-activated human Hck kinase, primary screen, biochemical, Z-Lyte FRET, 384-well, Hck-YEEI; inhibition, % at 20 µM; 220,000 compounds, 0.68% hits; Tyrosine-protein kinase HCK (Homo sapiens), P08631; Recombinant Hck-YEEI plus Nef, Z-Lyte FRET kinase assay;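 active = Hck-Nef kinase inhibition above about 50%, limit read from the data; inactive = inhibition below that limit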
Target sequence (P08631 whole entry, looked up): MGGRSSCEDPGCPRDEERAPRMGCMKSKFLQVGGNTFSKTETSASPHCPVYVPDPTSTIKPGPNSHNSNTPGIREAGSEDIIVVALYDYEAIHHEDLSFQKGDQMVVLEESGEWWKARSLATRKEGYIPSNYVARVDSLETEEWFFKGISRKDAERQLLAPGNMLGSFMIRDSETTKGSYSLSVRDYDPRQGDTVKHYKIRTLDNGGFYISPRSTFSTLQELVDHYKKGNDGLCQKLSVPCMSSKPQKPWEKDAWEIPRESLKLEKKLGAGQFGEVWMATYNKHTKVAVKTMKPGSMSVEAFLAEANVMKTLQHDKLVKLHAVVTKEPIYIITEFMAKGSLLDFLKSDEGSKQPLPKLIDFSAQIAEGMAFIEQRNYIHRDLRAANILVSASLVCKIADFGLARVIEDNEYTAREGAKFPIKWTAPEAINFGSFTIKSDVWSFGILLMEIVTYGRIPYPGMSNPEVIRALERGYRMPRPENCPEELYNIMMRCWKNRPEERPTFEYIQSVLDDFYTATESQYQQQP
Tb hexokinase: Trypanosoma brucei hexokinase 1 inhibitors, primary screen, biochemical, G6PDH-coupled NADH absorbance, MLSCN library; hexokinase 1 [Trypanosoma brucei]; recombinant TbHK1, G6PDH-coupled NADH A340; inhibition, % at 10 µM; 220,000 compounds, 0.11% hits; AID 1430, 2008;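 active = inhibition of 50% or more in the single-dose primary screen; inactive = inhibition below 50%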
G6PDH ctr: Leuconostoc G6PDH inhibition, confirmation, counter-screen for TbHK1 inhibitor project, biochemical, DPI cherry-picked compounds, single concentration; inhibition, % at 10 µM; 210 compounds, 7% hits; purified G6PDH, NADH absorbance, 1 h; shares compounds with Tb hexokinase;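 active = at least 50% inhibition in the glucose-6-phosphate dehydrogenase coupled counterscreen; inconclusive = no clear call, values can overlap the other calls; inactive = inhibition below 50%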
TbHK1 confirm: TbHK1 inhibitor retest, confirmation, biochemical, DPI cherry-picked primary actives; shares compounds with Tb hexokinase; recombinant TbHK1, G6PDH-coupled NADH A340 absorbance; inhibition, % at 10 µM; 210 compounds, 10% hits; AID 2560, 2010;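 active = inhibition of at least 50% in both of the two screening runs; inconclusive = at least 50% in one run, below 50% in the other; inactive = inhibition below 50% in both runs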
Runt-CBFb TRFRET: inhibitors of RUNX1 Runt–CBFb binding, biochemical, TR-FRET | 480 compounds, 20% hits | inhibition, % at 20 µM | TR-FRET RUNX1 Runt domain-CBFb binding | shares compounds with Runt-CBFb FRET; in the data active = inhibition above about 40%
Hck-Nef confirm: retest of Hck:Nef kinase inhibitor hits, confirmation, biochemical, Z-Lyte FRET, 384-well, p-Tyr peptide counterscreen. shares compounds with Hck Nef HTS. Recombinant Hck-YEEI:Nef, Z-Lyte FRET kinase assay. calls only at 10 µM. 1,300 compounds, 28% hits. AID 463188, 2010;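 active = average inhibition of at least 50%, with Z-scores no higher than 3 in both the phospho-tyrosine peptide and fluorescence counterscreens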
Each line names hits and unclear results; the compound was inactive in the other large screens (follow-up assays come after a bar, where shown). This is a sample that favours compounds with a hit; in the whole collection about 1.9% have one here.

CCCCC(=O)N/N=C/c1c(O)n(CCc2ccccc2)c(=O)[nH]c1=O	none
CC(=NCCCn1ccnc1)c1c(O)n(C2CCCCC2)c(=O)[nH]c1=O	none
Cc1c(CC(=O)N2C[C@H]3C[C@@H](C2)c2cccc(=O)n2C3)c(=O)oc2cc(O)c(Cl)cc12	RanGTP-Imp inh 75.4 (no result: Runt-CBFb FRET, Runt-SMMHC FRET, Hck Nef HTS, Tb hexokinase)
O=S1(=O)CC2(N3CCOCC3)CCCCCCC21 (stereo unspecified)	Runt-CBFb FRET 79.5, RanGTP-Imp inh inconclusive | Runt-CBFb TRFRET inactive
C=CCN1C(=O)/C(=C/c2ccc(Br)s2)C(=O)NC1=S	none (no result: Runt-CBFb FRET, Runt-SMMHC FRET, Hck Nef HTS, Tb hexokinase)
Cn1c(O)c(/C=N/NC(=O)c2ccncc2)c(=O)n(C)c1=S	Runt-SMMHC FRET 81.1
Cn1c(O)c(/C=N/NC(=O)c2ccncc2)c(=O)[nH]c1=S	Runt-SMMHC FRET 70.7
CCCCn1c(O)c(/C=C/C=Nc2ccccc2)c(=O)[nH]c1=O	Runt-SMMHC FRET 64.3, RanGTP-Imp inh 41.4
Cc1nn(Cc2ccccc2)c(Cl)c1C(=O)NC1CCCc2ccccc21 (stereo unspecified)	RanGTP-Imp inh inconclusive
CCCCn1c(O)c(/C=N/NC(=O)c2ccncc2)c(=O)[nH]c1=S	Runt-CBFb FRET 61.7, Runt-SMMHC FRET 82.5
CN1CC=C2C(C#N)=C(N)C(C#N)(C#N)C(c3ccncc3)C2C1 (stereo unspecified)	RanGTP-Imp inh 44.9
O=C(/C=C/c1c[nH]c2ccccc12)c1c(O)n(CCc2ccccc2)c(=O)[nH]c1=O	RanGTP-Imp inh 30.9
O=C1NC(=O)N(Cc2ccccc2)C(=O)/C1=C/c1cnc(-c2ccccc2)nc1	Hck Nef HTS 58.0
Cc1c(CC(=O)N2C[C@H]3C[C@@H](C2)c2cccc(=O)n2C3)c(=O)oc2c(C)c(O)ccc12	RanGTP-Imp inh 70.6 (no result: Runt-CBFb FRET, Runt-SMMHC FRET, Hck Nef HTS, Tb hexokinase)
N/C(=N\[N+](=O)[O-])N1CCN(C(=O)Oc2ccccc2)CC1	none (no result: Runt-CBFb FRET, Runt-SMMHC FRET, Hck Nef HTS, Tb hexokinase)
CCOP(=O)(OCC)C(C)(C)NC(=O)C(Cl)(Cl)Cl	RanGTP-Imp inh 84.5
CCCCCn1c(=O)c(C(=O)NC(C)c2ccccc2)c(O)c2ccccc21 (stereo unspecified)	none (no result: Runt-CBFb FRET, Runt-SMMHC FRET, Hck Nef HTS, Tb hexokinase)
CN1CC(C(=O)c2cccc(C(F)(F)F)c2)C(c2ccc(Cl)cc2)C1 (stereo unspecified)	none (no result: Runt-CBFb FRET, Runt-SMMHC FRET, Hck Nef HTS, Tb hexokinase)
C[C@]12CC[C@H](OS(=O)(=O)O)CC1=CC[C@@H]1[C@@H]2CC[C@]2(C)C(=O)CC[C@@H]12	none (no result: Runt-CBFb FRET, Runt-SMMHC FRET, Hck Nef HTS, Tb hexokinase)
Cc1c(CCN)ccc2c1[nH]c1ccccc12	none
Cn1c(O)c(/C=C/C=Nc2ccccc2)c(=O)n(C)c1=O	Runt-SMMHC FRET 69.0, RanGTP-Imp inh 33.0
Oc1ccc(C(=C(Cl)Cl)c2ccc(O)cc2)cc1	none (no result: Runt-CBFb FRET, Runt-SMMHC FRET, Hck Nef HTS, Tb hexokinase)
Oc1ccc2c3c1O[C@H]1c4oc5ccccc5c4C[C@@]4(O)[C@@H](C2)N(CC2CC2)CC[C@]314	none
CCN1C(=O)/C(=C\c2ccc([N+](=O)[O-])s2)C(=O)NC1=S	Hck Nef HTS 88.5 (no result: Runt-CBFb FRET, RanGTP-Imp inh)
COc1ccc(C(=O)O/N=C(/C(N)=O)P(=O)(OC(C)C)OC(C)C)cc1	none
Nc1ccccc1-[n+]1c(-c2ccccc2)cc(-c2ccccc2)cc1-c1ccccc1	RanGTP-Imp inh 41.5
O=C1NC(=O)C(=Cc2ccc(-c3ccc(F)cc3O)o2)C(=O)N1	none (no result: Runt-CBFb FRET, Runt-SMMHC FRET, Hck Nef HTS, Tb hexokinase)
CC(N)Cc1cn(Cc2ccccc2)c2ccccc12 (stereo unspecified)	none (no result: Runt-CBFb FRET, Runt-SMMHC FRET, Hck Nef HTS, Tb hexokinase)
C[C@H]1CC[C@@H]2[C@@H](C)[C@H]3[C@H](C[C@H]4[C@@H]5CC=C6C[C@@H](O[C@@H]7O[C@H](CO)[C@H](O)[C@H](O[C@@H]8O[C@H](CO)[C@@H](O)[C@H](O)[C@H]8O)[C@H]7O[C@@H]7O[C@@H](C)[C@H](O)[C@@H](O)[C@H]7O)CC[C@]6(C)[C@H]5CC[C@]34C)N2C1	RanGTP-Imp inh 16.7
NC(=O)c1cn(C2OC(CO)C(O)C2O)c2ncnc(N)c12 (stereo unspecified)	Hck Nef HTS 54.3
O=C1NC(=O)N(Cc2ccccc2)C(=O)/C1=C/N1CCCc2ccccc21	RanGTP-Imp inh 30.4
CCn1nc(-c2ccccc2)nc2c(=O)n(C)c(=O)nc1-2	Tb hexokinase 69.4 | G6PDH ctr inactive | TbHK1 confirm inactive
O=C(Nc1ccc(F)cc1)N1CC2CC(C1)c1cccc(=O)n1C2 (stereo unspecified)	RanGTP-Imp inh 21.4 (no result: Runt-CBFb FRET)
N#Cc1c(Cl)nc(Cl)c2c1CCN(Cc1ccccc1)C2	Runt-SMMHC FRET 60.8
CCOP(=O)(OCC)C(NC(=O)CC(C)C)C(Cl)(Cl)Cl (stereo unspecified)	none
O=C(N/N=C/c1c(O)n(-c2ccccc2)c(=O)[nH]c1=O)c1ccncc1	none
O=C(O)C1Cc2ccccc2N2CCCC12 (stereo unspecified)	none (no result: Runt-CBFb FRET, Runt-SMMHC FRET, Hck Nef HTS, Tb hexokinase)
CN1CC=C(/C=C/c2ccc(-c3ccccc3)cc2)CC1	none (no result: Runt-CBFb FRET, Runt-SMMHC FRET, Hck Nef HTS, Tb hexokinase)
COc1ccc(N=Cc2c(O)n(-c3ccc(C)cc3)c(=O)[nH]c2=O)cc1	Runt-SMMHC FRET 64.4
COc1ccc(NC(=O)C2C3CCC(O3)C2C(=O)O)c(OC)c1 (stereo unspecified)	none (no result: Runt-CBFb FRET, Runt-SMMHC FRET, Hck Nef HTS, Tb hexokinase)
CCC(=NCc1ccco1)c1c(O)n(C2CCCCC2)c(=O)[nH]c1=O	Runt-SMMHC FRET 101.7
O=c1c2ccccc2[se]n1-c1ccccc1	Hck Nef HTS 102.4, Tb hexokinase 91.2 | G6PDH ctr inactive | TbHK1 confirm 90.0 | Hck-Nef confirm active
CC(C)c1ccc(N2C(=O)NC(=O)/C(=C/c3cnc(-c4ccccc4)nc3)C2=O)cc1	none
Cc1ccc(-n2c(O)c(/C=N/NC(=O)c3ccncc3)c(=O)[nH]c2=O)cc1	none

Screening results from PubChem.
